Data on 10 molecules can be found in paper PMC4267758 (Journal of molecular biology, 2014).

To fix the notation:
B1: paxillin^133–290 (LD2–LD4 region of chicken paxillin) (domain or fragment, UniProt P49024 133-290, looked up)
chain: MTSTSLGSNLSELDRLLLELNAVQHNPPSGFSADEVSRSPSLPNVTGPHYVIPESSSSAGGKAAPPTKEKPKRNGGRGIEDVRPSVESLLDELESSVPSPVPAITVSQGEVSSPQRVNASQQQTRISASSATRELDELMASLSDFKFMAQGKAGGSSS
B5: Pyk2 focal adhesion-targeting (Pyk2-FAT) domain (domain or fragment, human, UniProt Q14289 871-1005, looked up)
chain: ANLDRTDDLVYLNVMELVRAVLELKNELCQLPPEGYVVVVKNVGLTLRKLIGSVDDLLPSLPSSSRTEIEGTQKLLNKDLAELINKMRLAQQNAVTSLSEECKRQMLTASHTLAVDAKNLLDAVDQAKVLANLAH

The test system of data set [1] is Pyk2-FAT. Kind of data set: Isothermal titration calorimetry. It is filed as binding, human. The conditions noted are these: for binding to Pyk2-FAT (qualitative, ITC): 20 mM MES, pH 6.2, 25°C. The essentials: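 Human Pyk2 FAT domain (residues 871–1005) with an N-terminal His6 tag, expressed in E. coli BL21(DE3) and purified by Ni-affinity then gel filtration. The cell held 10 μM protein in 20 mM MES, pH 6.2. The syringe held chicken paxillin LD-motif peptides (100 μM) or the His-tagged paxillin 133–290 fragment (50 μM). Solutions degassed; 2 μl injections, 120 s apart, at 25°C. Ligand-into-buffer heats subtracted. Fits used one-site or two-site sequential models. Run in duplicate.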

For data set [2], the system named is Pyk2-FAT. Kind of data set: NMR titration / chemical shift perturbation of 15N-labeled Pyk2-FAT. It is filed as binding, human. Conditions: 15N-HSQC/TROSY titration, Pyk2-FAT:ligand 1:0.2 to 1:2, 20 mM MES, pH 6.2, 305K. The method in brief:
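15N-labeled Pyk2-FAT (400–500 μM in 20 mM MES, pH 6.2) titrated at 305 K with chicken LD peptides at protein:peptide ratios of 1:0.2 to 1:2. Peptide stocks were in dialysis buffer, pH readjusted to 6.2. 15N-HSQC spectra recorded at 600/800 MHz. Weighted shift Δav = [(ΔH² + (ΔN/5)²)/2]^1/2. For PRE, MTSL-labeled peptides were added at 1:0.2 and Iox/Ired taken after ascorbate reduction.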

In data set [3] the test system is Pyk2-FAT. The data set is described as follows: Steady-state 1H-15N heteronuclear NOE. On the set-up: species or system human. Conditions: 600 MHz, 305 K; relative to free Pyk2-FAT, loop regions. The method in brief:
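Steady-state 1H-15N heteronuclear NOE was measured at 600 MHz, 305 K on 15N-labelled Pyk2-FAT, free and bound to LD-motif peptide. Protein was at 400–500 μM in 20 mM MES pH 6.2. NOE values were taken as peak-intensity ratios of 1H-saturated to unsaturated spectra.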

Data set [4] deals with Pyk2-FAT. The data set is described as follows: H/D exchange NMR of Pyk2-FAT complexes. On the set-up: species or system human. Conditions: H/D exchange in D2O, fast 15N-HSQC, up to 10 h. The essentials:
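15N-labelled Pyk2-FAT complexes (400–500 μM, 20 mM MES pH 6.2) were lyophilized and rehydrated in D2O. FAST 1H-15N HSQC spectra were recorded at intervals up to 10 h at 305 K. HSQC spectra in H2O before and after exchange checked structural integrity.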

Data set [5] deals with FAT-like domain from G-protein-coupled receptor kinase-interacting protein 1 (GIT1). The conditions noted are these: ref [41]; cited from earlier work.
Data set [6] deals with FAK-FAT. Conditions: cited from earlier work.
Data set [7] concerns Pyk2-FAT. Kind of data set: Sedimentation equilibrium AUC. Conditions: AUC-SE; for Kd: two site hetero-association model (A+B+B↔ABB), 1:2 Pyk2-FAT to peptide, 20 mM MES, pH 6.2, 4 °C, Monte Carlo error, 500 iterations, confidence level 0.68. In kind it is binding, human. The method in brief: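 Sedimentation equilibrium at 4 °C in 20 mM MES, 50 mM NaCl, pH 6.2. Rotor speeds 18.4, 26.9 and 46k rpm, equilibrium reached at 30, 26 and 18 h. Loading 35–96 μM. Absorbance read at 280 and 230 nm, 0.001 cm radial steps, 20 replicates per point. Global least-squares fit across speeds to the A+B+B↔ABB model.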

For data set [8], the target named is B5. Kind of data set: ITC. (In general: In ITC the heat of successive injections is recorded.)
The nature of data set [9]: Sedimentation velocity AUC. It is filed as physicochemical. The conditions noted are these: for percentage protein amount in c(s) peak: 20 °C, 50,000 rpm; for f/f0 (weight-average frictional ratio): best-fit from c(s) distribution, 20 °C. The essentials:
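Sedimentation velocity at 50,000 rpm and 20°C in 20 mM MES, pH 6.2, with or without 50 mM NaCl. Partial specific volumes calculated from sequence. Rayleigh interference scans taken every 1.0 min over 10 h. Data fitted to a c(s) distribution model. The s-value is the ordinate maximum of each c(s) peak; percentage protein amount is reported per peak.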

Data set [10] deals with Pyk2-FAT. The data set is described as follows: Reverse NMR titration: unlabeled Pyk2-FAT added to 15N-labeled paxillin ligand. In kind it is binding, human. The conditions noted are these: 1H-15N HSQC/TROSY, ratios up to 1:2, 20 mM MES, pH 6.2. The method in brief: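 Unlabelled Pyk2-FAT was titrated into a 15N-labelled ligand in 20 mM MES pH 6.2, with 15N-1H HSQC spectra at 600/800 MHz and 305 K. Ligands were an expressed chicken paxillin 139–163 peptide or His-tagged chicken paxillin 133–290. […] Ratios were 1:0.2–1:2.0.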

In data set [11] the target is B5. The data set is described as follows: AUC.
In data set [12] the target is B1. The data set is described as follows: AUC.
Data set [13] addresses B1. The data set is described as follows: ITC.

Like-named read-outs stand apart in the source and are kept apart here.

By stoichiometry N is commonly meant the number of molecules, sites or subunits per partner or assembly.

For the molecule “LD3: paxillin derived peptide LD3 (chicken paxillin; residues 217–237), chemically synthesized (SVESLLDELESSVPSPVPAIT)”, the “binding to Pyk2-FAT (qualitative, ITC)” value in data set [1] is “very weak compared to LD2 and LD4 peptides”.

Take “LD4: paxillin derived peptide LD4 (chicken paxillin; residues 262–278), chemically synthesized (SATRELDELMASLSDFK)”: the “binding sites / site preference on Pyk2-FAT by NMR” value in data set [2] was “H2/H3 is the stronger binding site”. Also, the “steady-state 1H-15N NOE of Pyk2-FAT amides upon ligand binding” value in data set [3] is given as “significantly increased relative to free Pyk2-FAT”. Moreover, in data set [1] (from ITC and AUC studies), the “affinity preference for H2/H3 site over H1/H4 site of Pyk2-FAT” value turned out to be 5 fold. Also, the “amide H/D exchange protection of Pyk2-FAT in complex” value in data set [4] was “residues from H2/H3 and H1/H4 were protected even after 10 hrs”. The “binding site on GIT1 FAT-like domain” value in data set [5] is given as “located exclusively at the H1/H4 surface”. Besides, the “preferred binding site on FAK-FAT” value in data set [6] (ref [39] (b5), [39], [40]) is “binds to the H2/H3 site”. Also, in data set [6] (ref [40]), the “LD4 binding to the FAK FAT H1/H4 site” value is reported as “defective”. The “global free energy difference between first and second sites (ΔGAB and ΔGABB)” value in data set [7] (1:2 stoichiometry, two-site hetero-association model) was -0.77 kcal/mol. The “Delta G, single site (1:1)” value in [7] (single site hetero-association model, T = 277.149994K, RT = 0.551kcal/mol) is -7.52 kcal/mol. Further, the “Delta G, first binding site (1:2)” value in [7] (two site hetero-association model, first site, T = 277.149994K, RT = 0.551kcal/mol) is -7.47 kcal/mol. In addition, the “Delta G, second binding site (both occupied)” value in [7] (two site hetero-association model, second site, T = 277.149994K, RT = 0.551kcal/mol) was -6.70 kcal/mol. For the same molecule, the Kd was 1.29 ± 0.09 µM in [7] (read-out: KAB (first site), 1:2 stoichiometry) and 5.18 ± 0.36 µM in data set [7] (read-out: KABB (second site), 1:2 stoichiometry).

Consider B1, for which, in data set [8], the dH was -5 ± 0.1 kcal/mol and the “stoichiometry N” value was found to be 1.2.

B2: paxillin^133–290: chicken paxillin residues 133–290, truncated construct comprising LD motifs 2, 3 and 4, N-terminal His-tag (protein)
chain: MTSTSLGSNLSELDRLLLELNAVQHNPPSGFSADEVSRSPSLPNVTGPHYVIPESSSSAGGKAAPPTKEKPKRNGGRGIEDVRPSVESLLDELESSVPSPVPAITVSQGEVSSPQRVNASQQQTRISASSATRELDELMASLSDFKFMAQGKAGGSSS
modifications: left off: His-tag, N-terminal, kept
Consider B2, for which, in data set [2], the “binding sites / site preference on Pyk2-FAT by NMR” value is listed as “binding preference for H2/H3”. Also, in data set [9], the “oligomerization state of unbound protein” value is recorded as “appears to form some soluble associated species (oligomers) of undetermined stoichiometry’s, but the main species appears to be a monomer”; the “percentage protein amount in c(s) peak” value is given as 48%; the “f/f0 (weight-average frictional ratio)” value was determined as 1.70. Moreover, the “f/f0 (weight-average frictional ratio)” value in [9] (listed as paxillin) is given as 1.7. Besides, in data set [9] (theoretical 33,706 Da), the “apparent molecular mass of the 1:1 complex” value is given as 30.20 kDa. In data set [6] (similar paxillin^133–290 construct, ref [35]), the “increase of binding affinity for FAK FAT relative to LD2 or LD4 peptides alone” value was 10 fold. In addition, in [10], the “effect of unlabeled Pyk2-FAT on resonances of 15N-labeled ligand” value was “several peaks from the LD2 and LD4 regions disappeared beyond detection”.

B3: paxillin^133–242: paxillin construct LD2–LD3 (protein)
chain: MTSTSLGSNLSELDRLLLELNAVQHNPPSGFSADEVSRSPSLPNVTGPHYVIPESSSSAGGKAAPPTKEKPKRNGGRGIEDVRPSVESLLDELESSVPSPVPAITVSQGE
On to B3, for which the “binding to Pyk2-FAT (qualitative, ITC)” value in data set [1] is given as “two-site sequential binding model”.

B4: paxillin LD4 peptide (chicken paxillin residues 262-278) (peptide, UniProt P49024 262-278, looked up)
peptide: SATRELDELMASLSDFK
With B4, the Kd in data set [11] was 1.17 µM. Also, in [8], the “dH, first site” value is -2.8 ± 0.2 kcal/mol and the “dH, second site” value came out at 0.9 ± 0.3 kcal/mol.

In the case of B5, the Kd in [12] was determined as 0.4 µM; in [13], 1.8 ± 0.1 µM.

B6: Pyk2-FAT: FAT domain of human Pyk2 (residues 871–1005), N-terminal His6-tag (protein)
chain: ANLDRTDDLVYLNVMELVRAVLELKNELCQLPPEGYVVVVKNVGLTLRKLIGSVDDLLPSLPSSSRTEIEGTQKLLNKDLAELINKMRLAQQNAVTSLSEECKRQMLTASHTLAVDAKNLLDAVDQAKVLANLAH
modifications: left off: His6, N-terminal, state not stated
As for B6, in [9], the “percentage protein amount in c(s) peak” value is on record as 99% and the “f/f0 (weight-average frictional ratio)” value worked out at 1.34.

B7: paxillin^212–282: paxillin construct LD3–LD4 (protein)
chain: EDVRPSVESLLDELESSVPSPVPAITVSQGEVSSPQRVNASQQQTRISASSATRELDELMASLSDFKFMAQGK
B7: the “binding to Pyk2-FAT (qualitative, ITC)” value in data set [1] is “two-site sequential binding model”.

B8: paxillin LD2 peptide (chicken paxillin residues 139-163) (peptide, UniProt P49024 139-163, looked up)
peptide: GSNLSELDRLLLELNAVQHNPPSGF
Turning to B8, in data set [8], the “dH, first site” value is -2.4 ± 0.1 kcal/mol and the “dH, second site” value came to 0.3 ± 0.1 kcal/mol.
